Measurements published in EPA's CvTdb concentration-time database.

What was measured:
[1] = system: rat; experiment: concentration in expired air after dosing; conditions: dosed: 1,1,1,2-tetrachloroethane, 352 ppm, inhalation, duration: 6 hr
[2] = system: rat; experiment: concentration in blood after dosing; conditions: male
[3] = system: rat; experiment: concentration in body after dosing; conditions: dosed: [3H]benzo(a)pyrene, 1 ug/kg, inhalation, male, Sprague Dawley, radiolabel
[4] = system: rat; experiment: concentration in lung after dosing; conditions: dosed: [3H]benzo(a)pyrene, 1 ug/kg, inhalation, male, Sprague Dawley, radiolabel
[5] = system: rat; experiment: concentration in urine after dosing; conditions: male
[6] = system: rat; experiment: concentration in feces after dosing; conditions: male
[7] = system: rat; experiment: concentration in liver after dosing; conditions: dosed: [3H]benzo(a)pyrene, 1 ug/kg, inhalation, male, Sprague Dawley, radiolabel
[8] = system: rat; experiment: concentration in testes after dosing; conditions: dosed: [3H]benzo(a)pyrene, 1 ug/kg, inhalation, male, Sprague Dawley, radiolabel
[9] = system: rat; experiment: concentration in spleen after dosing; conditions: dosed: [3H]benzo(a)pyrene, 1 ug/kg, inhalation, male, Sprague Dawley, radiolabel
[10] = system: rat; experiment: concentration in kidney after dosing; conditions: dosed: [3H]benzo(a)pyrene, 1 ug/kg, inhalation, male, Sprague Dawley, radiolabel
[11] = system: rat; experiment: concentration in stomach after dosing; conditions: dosed: [3H]benzo(a)pyrene, 1 ug/kg, inhalation, male, Sprague Dawley, radiolabel
[12] = system: rat; experiment: concentration in intestines after dosing; conditions: dosed: [3H]benzo(a)pyrene, 1 ug/kg, inhalation, male, Sprague Dawley, radiolabel
[13] = system: rat; experiment: concentration in heart/thymus after dosing; conditions: dosed: [3H]benzo(a)pyrene, 1 ug/kg, inhalation, male, Sprague Dawley, radiolabel
[14] = system: human; experiment: concentration in expired air after dosing; negative times count back from the end of exposure; conditions: dosed: dichloromethane, inhalation, duration: 6 hr, male
Outline: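 Data points giving concentration or amount against time came from published in vivo toxicokinetic studies and from two structured collections. PubMed searching, classifier screening and manual review located the studies. Most points were digitised from plot screenshots using WebPlotDigitizer, the rest were copied from tables, and all keep their reported units.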

ClCC(Cl)(Cl)Cl [1,1,1,2-tetrachloroethane]
[1]
Conditions	concentration in expired air [ng/mL]
0.2586 h	89.8
0.5066 h	97.9
0.7323 h	90.1
0.7758 h	98.6
1.001 h	79.1
1.012 h	83.8
1.506 h	67.5
1.507 h	72.8
2.766 h	65.7
3.982 h	62.9
4.003 h	52
4.477 h	59.7
5.5 h	58.8
6.5 h	46.7
6.511 h	41.4
6.995 h	40.1
7.007 h	49.3
7.986 h	39.2
7.995 h	32.7
8.987 h	36.6
8.997 h	31
9.986 h	27
9.987 h	29.5

ClCCCl [1,2-Dichloroethane]
[2], dosed: 1,2-Dichloroethane, 100 mg/kg, oral, Wistar
Conditions	concentration in blood [ng/mL]
0.1036 h	52400
0.1179 h	13300
0.132 h	43800
0.1651 h	12600
0.1867 h	44200
0.1921 h	12300
0.2321 h	11400
0.2347 h	43700
0.2763 h	39500
0.2876 h	11900
0.3244 h	38100
0.3422 h	11800
0.3792 h	37800
0.3969 h	11700
0.4271 h	38800
0.4374 h	11200
0.5094 h	37200
0.5261 h	10800
0.7703 h	31800
0.7778 h	9360
1.018 h	25700
1.028 h	6280
1.518 h	20100
1.525 h	4200
2.019 h	14600
2.026 h	4360
2.519 h	10500
2.525 h	3610
3.016 h	1910
3.027 h	7170
3.517 h	2720
3.527 h	4850
4.013 h	3030
4.015 h	1450
4.508 h	862
4.52 h	1720
5.001 h	703
5.014 h	1210
145 s	5240
247 s	58200
291 s	10900

[3H][3H] [[3H] radioactivity]
Conditions	concentration in body, [3] [µg/kg]	concentration in heart/thymus, [13] [µg/kg]	concentration in intestines, [12] [µg/kg]	concentration in kidney, [10] [µg/kg]	concentration in liver, [7] [µg/kg]	concentration in lung, [4] [µg/kg]	concentration in spleen, [9] [µg/kg]	concentration in stomach, [11] [µg/kg]	concentration in testes, [8] [µg/kg]
0.25 h	0.23	0.008	0.049	0.019	0.196	0.322	0.004	0.007	0.007
0.5 h	0.263	0.005	0.052	0.014	0.186	0.204	0.002	0.012	0.006
1 h	0.271	0.005	0.099	0.022	0.158	0.154	0.003	0.046	0.011
1.5 h	0.25	0.005	0.126	0.024	0.171	0.113	0.002	0.037	0.013
2 h	0.223	0.006	0.11	0.02	0.132	0.11	0.002	0.069	0.011
3 h	0.214	0.005	0.123	0.018	0.083	0.068	0.002	0.05	0.008
4 h	0.21	0.004	0.133	0.017	0.067	0.035	0.001	0.04	0.009
5 min	0.144	0.009	0.019	0.011	0.125	0.595	0.005	0.003	0.004
6 h	0.215	0.004	0.149	0.02	0.046	0.052	0.002	0.058	0.008
10 min	0.264	0.016	0.033	0.019	0.208	0.419	0.003	0.007	0.005

dosed: [3H]benzo(a)pyrene, 1 ug/kg, inhalation, Sprague Dawley, radiolabel
Conditions	concentration in blood, [2] [µg/kg]	concentration in feces, [6] [µg/kg]	concentration in urine, [5] [µg/kg]
0.25 h	0.038	0.029	0.002
0.5 h	0.016	0.033	0.001
1 h	0.016	0.143	0.003
1.5 h	0.021	0.171	0.008
2 h	0.019	0.168	0.011
3 h	0.011	0.256	0.012
4 h	0.008	0.301	0.016
5 min	0.039	0.005	–
6 h	0.017	0.447	0.022
10 min	0.03	0.008	0.0001

[C-]#[O+] [carbon monoxide]
concentration in expired air [ppm], [14]
Conditions	100 ppm	350 ppm
0.083 h	17.1	34.6
0.25 h	16.2	32.5
0.5 h	15.8	32.6
1 h	15.7	33.3
1.5 h	14.9	32.3
2 h	14.6	30.9
3 h	11.8	26.8
4 h	10.8	25.1
6 h	10	21.2
8 h	9.1	16.9
16 h	6.8	11.8
24 h	4.3	5.6

concentration in expired air [ppm], [14], during exposure
Conditions	-36 s	-6 h	-5.75 h	-5.5 h	-5 h	-4.5 h	-4 h	-3 h	-2 h	-1 h
100 ppm	16.8	3.8	5.3	5.8	7	8.1	9	10.7	13.1	15.3
350 ppm	36.1	4.2	6.5	7.6	10.5	13.3	16.1	20.9	25.9	31.1

Oc1ccc2ccc3c4ccccc4cc4ccc1c2c43 [3-OH-BP]
dosed: benzo[a]pyrene, 200 mg/kg, iv, LIO
Conditions	concentration in feces, [6] [µg/kg]	concentration in urine, [5] [µg/kg]
24 h	6.9	3.9
48 h	9.9	5.4
72 h	8.9	6.2
96 h	9.6	5
120 h	7.7	4.2
144 h	9.1	2.6
168 h	8.4	2.6
192 h	4	2.5
216 h	3.3	2.8
240 h	3.2	2.7
264 h	3.1	2.5
288 h	2.5	2.6
312 h	2.5	2.5
336 h	2.3	2.2
360 h	2.3	2.5
